The results in this text go back to ChEMBL document CHEMBL3046628, “Synthesis and herbicidal activity of 2-cyano-3-substituted-pyridinemethylaminoacrylates” (J Agric Food Chem, 2003).

For one series, the system named is Zea mays. The series is described as follows: Phytotoxicity against Zea mays (maize) at 750 g/ha. Type of series: organism-based. To be noted: in vivo.
The subject of series [1] is Brassica napus. Put plainly: Post-emergence herbicidal activity against Brassica napus (oilseed rape) at 75 g/ha applied through spraying after first true leaf expanded. The format is functional. The gist of the method:
(§1)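 Seeds sown in 6 cm diameter plastic boxes containing artificial mixed soil. Amaranthus retroflexus seed was reproduced outdoors and stored at room temperature. Alfalfa and rape seed came from a crop institute.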

Series [2] deals with Brassica napus. The series is described as follows: Post-emergence herbicidal activity against Brassica napus (oilseed rape) at 300 g/ha applied through spraying after first true leaf expanded. Type of series: functional. The method, boiled down: as §1
For series [3], the system named is Brassica napus. The series is described as follows: Post-emergence herbicidal activity against Brassica napus (oilseed rape) at 1500 g/ha applied through spraying after first true leaf expanded. The format is functional. The gist of the method: as §1
The test system of series [4] is Amaranthus retroflexus. The series is described as follows: Post-emergence herbicidal activity against Amaranthus retroflexus at 75 g/ha applied through spraying after first true leaf expanded. Type of series: functional. The gist of the method:
as §1

The subject of series [5] is Amaranthus retroflexus. The series is described as follows: Post-emergence herbicidal activity against Amaranthus retroflexus at 300 g/ha applied through spraying after first true leaf expanded. The format is functional. The gist of the method: as §1
Series [6] concerns Amaranthus retroflexus. The series is described as follows: Post-emergence herbicidal activity against Amaranthus retroflexus at 1500 g/ha applied through spraying after first true leaf expanded. The format is functional. The gist of the method: as §1
The test system of series [7] is Medicago sativa. The series is described as follows: Post-emergence herbicidal activity against Medicago sativa (alfalfa) at 75 g/ha applied through spraying after first true leaf expanded. The format is functional. The gist of the method:
as §1

Series [8] relates to Medicago sativa. The series is described as follows: Post-emergence herbicidal activity against Medicago sativa (alfalfa) at 300 g/ha applied through spraying after first true leaf expanded. The format is functional. The gist of the method:
as §1

Series [9] deals with Medicago sativa. Put plainly: Post-emergence herbicidal activity against Medicago sativa (alfalfa) at 1500 g/ha applied through spraying after first true leaf expanded. Type of series: functional. The gist of the method:
as §1

Series [10] concerns Brassica napus. The series is described as follows: Post-emergence herbicidal activity against Brassica napus (oilseed rape) at 1.5 kg/ha applied through spraying after first true leaf expanded. Type of series: functional. The gist of the method: as §1
Series [11] deals with Amaranthus retroflexus. The series is described as follows: Post-emergence herbicidal activity against Amaranthus retroflexus at 1.5 kg/ha applied through spraying after first true leaf expanded. Type of series: functional. The gist of the method:
as §1

Series [12] has as its system Medicago sativa. The series is described as follows: Post-emergence herbicidal activity against Medicago sativa (alfalfa) at 1.5 kg/ha applied through spraying after first true leaf expanded. The format is functional. The gist of the method:
as §1

For series [13], the system named is Medicago sativa. Put plainly: Herbicidal activity against Medicago sativa (alfalfa). Type of series: functional.
Series [14] concerns Medicago sativa. The series is described as follows: Herbicidal activity against Medicago sativa (alfalfa) at 37.50 g/ha. The format is functional.
Series [15] deals with Medicago sativa. Put plainly: Herbicidal activity against Medicago sativa (alfalfa) at 18.75 g/ha. The format is functional.
Series [16] deals with Medicago sativa. The series is described as follows: Herbicidal activity against Medicago sativa (alfalfa) at 75 g/ha. Type of series: functional.
For series [17], the system named is Medicago sativa. Put plainly: Herbicidal activity against Medicago sativa (alfalfa) at 150 g/ha. Type of series: functional.
Series [18] has as its system Brassica napus. The series is described as follows: Pre-emergence herbicidal activity against Brassica napus (oilseed rape) at 1.5 kg/ha applied through spraying immediately after seed plantings. Type of series: functional. The gist of the method:
as §1

Series [19] relates to Amaranthus retroflexus. The series is described as follows: Pre-emergence herbicidal activity against Amaranthus retroflexus at 1.5 kg/ha applied through spraying immediately after seed plantings. The format is functional. The gist of the method: as §1
Series [20] concerns Medicago sativa. The series is described as follows: Pre-emergence herbicidal activity against Medicago sativa (alfalfa) at 1.5 kg/ha applied through spraying immediately after seed plantings. Type of series: functional. The gist of the method:
as §1

With `CCOCCOC(=O)/C(C#N)=C(/NCc1ccc(Cl)nc1)SC`, the Activity result with Zea mays is reported as “Non-toxic”; in the series on Brassica napus [1], 36.8%; in the series with Brassica napus [2], 100%; in the series on Brassica napus [3], 100%; with Amaranthus retroflexus [4], 52.3%; in the series on Amaranthus retroflexus [5], 96.2%. Also, the Activity in the series on Amaranthus retroflexus [6] was determined as 100%; with Medicago sativa [7], 36.3%; with Medicago sativa [8], 57.5%; with Medicago sativa [9], 76.2%; with Brassica napus [10], 80.6%; in the series with Amaranthus retroflexus [11] it was 100%. Also, the Activity in the series with Medicago sativa [12] is 75%; in the series on Medicago sativa [14], 88.9%; in the series on Medicago sativa [15], 80.6%; in the series with Medicago sativa [16], 95.3%; in the series on Medicago sativa [17], 98.1%. The ED50 in the series on Medicago sativa [13] came out at 4.35 g/ha. The compound also displayed an ED90 with Medicago sativa [13] of 39.3 g/ha.
In the case of `CCOCCOC(=O)/C(C#N)=C(/CC)NCc1ccc(Cl)nc1`, the Activity entry with Zea mays is given as “Non-toxic”; in the series on Brassica napus [1], 94.1%; in the series on Brassica napus [2] it was 98.4%; with Brassica napus [3], 100%; in the series on Amaranthus retroflexus [4], 88.4%; in the series on Amaranthus retroflexus [5] it was 100%. Further, the Activity in the series on Amaranthus retroflexus [6] worked out at 100%; with Medicago sativa [7], 45.3%; with Medicago sativa [8], 62.8%; with Medicago sativa [9], 83.7%; in the series with Brassica napus [18], 75%; in the series with Amaranthus retroflexus [19], 71.4%. The Activity in the series with Medicago sativa [20] was determined as 71.4%; in the series with Brassica napus [10], 100%; with Amaranthus retroflexus [11] it was 100%; with Medicago sativa [12], 83.7%.
As for `C=CCOC(=O)/C(C#N)=C(/NCc1ccc(Cl)nc1)SC`, the Activity result with Zea mays is “Non-toxic”; in the series with Brassica napus [1], 33.3%; with Brassica napus [2], 82.7%; with Brassica napus [3] it was 91.7%; with Amaranthus retroflexus [4], 22.2%; in the series on Amaranthus retroflexus [5], 61.6%. In addition, the Activity is reported as 100% in the series on Amaranthus retroflexus [6]; 15.9% in the series with Medicago sativa [7]; 56.1% in the series on Medicago sativa [8]; 100% in the series with Medicago sativa [9]; 0% in the series with Brassica napus [18]; 0% in the series on Amaranthus retroflexus [19]. The Activity in the series with Medicago sativa [20] was found to be 0%; in the series on Brassica napus [10], 91.7%; in the series on Amaranthus retroflexus [11], 100%; in the series on Medicago sativa [12] it was 100%.
Consider `CCOCCOC(=O)/C(C#N)=C(/NCc1ccc(Cl)cc1)SC`, for which, in the series on Medicago sativa [13], the ED50 came out at 8.85 g/ha. Further, the ED90 in the series with Medicago sativa [13] is on record as 193.95 g/ha. For the same compound, the Activity is reported as 76.9% with Medicago sativa [14], 59.3% in the series with Medicago sativa [15], 80.6% in the series with Medicago sativa [16] and 87% in the series on Medicago sativa [17].
For the compound `CCOCCOC(=O)/C(C#N)=C(\NCc1ccc(Cl)nc1)C(C)C`, the Activity entry in the series with Zea mays is given as “Non-toxic”; in the series on Brassica napus [1], 89.4%; in the series with Brassica napus [2] it was 100%; with Brassica napus [3], 100%; in the series with Amaranthus retroflexus [4], 72.1%; with Amaranthus retroflexus [5], 93%. Besides, the Activity with Amaranthus retroflexus [6] came out at 100%; with Medicago sativa [7], 14%; with Medicago sativa [8] it was 45.3%; with Medicago sativa [9], 75.6%; in the series with Brassica napus [18], 95.5%; in the series with Amaranthus retroflexus [19], 97.8%. The Activity in the series on Medicago sativa [20] stood at 23%; with Brassica napus [10], 100%; in the series on Amaranthus retroflexus [11] it was 93.9%; in the series on Medicago sativa [12], 65.9%.
In the case of `CS/C(NCc1ccc(Cl)nc1)=C(/C#N)C(=O)N1CCOCC1`, the Activity result in the series with Zea mays is “Non-toxic”; in the series on Brassica napus [1], 0%; in the series with Brassica napus [2], 0%; in the series with Brassica napus [3] it was 99.4%; in the series on Amaranthus retroflexus [4], 0%; in the series on Amaranthus retroflexus [5], 25%. For the same compound, the Activity with Amaranthus retroflexus [6] worked out at 100%; with Medicago sativa [7], 0%; in the series on Medicago sativa [8], 9.7%; in the series with Medicago sativa [9], 75%; with Brassica napus [18] it was 0%; in the series with Amaranthus retroflexus [19], 0%. For the same compound, the Activity in the series on Medicago sativa [20] amounted to 0%; with Brassica napus [10] it was 99.4%; in the series with Amaranthus retroflexus [11], 100%; in the series on Medicago sativa [12], 75%.
